Measurements pooled from the literature.
Protocols differ between the studies behind these lines. Values after ≈ are worked out from the molar mass of the structure shown.
Organism: Salmonella enterica

CO[C@H]1/C=C/O[C@@]2(C)Oc3c(C)c(O)c4c(O)c(c(/C=N/N5CCN(C)CC5)c(O)c4c3C2=O)NC(=O)/C(C)=C\C=C\[C@H](C)[C@H](O)[C@@H](C)[C@@H](O)[C@@H](C)[C@H](OC(C)=O)[C@@H]1C  IC50 (microbial growth; TYPHI): 0.12 µM
CCCCCCCCCCCC(=O)OC[C@H]1O[C@@H](n2cc(C)c(=O)[nH]c2=O)C[C@@H]1O  MBC (microbial killing; broth dilution; TYPHI): 8 µg/mL (≈ 18.8 µM)
[H]/N=C(/N)N[C@H]1[C@H](O)[C@@H](O)[C@H](O[C@@H]2O[C@@H](C)[C@](O)(C=O)[C@H]2O[C@@H]2O[C@@H](CO)[C@H](O)[C@@H](O)[C@@H]2NC)[C@@H](N/C(N)=N\[H])[C@@H]1O  IC50 (microbial growth; TYPHI): 8.1 µM
CO/N=C(\C(=O)N[C@@H]1C(=O)N2C(C(=O)O)=C(CSC(=O)c3ccco3)CS[C@H]12)c1csc(N)n1  MIC (microbial growth; CHOLERAESUIS; 20 h; pH 7): 1 µg/mL
CCCCCCCCCCCC(=O)OC[C@H]1O[C@@H](n2cc(C)c(=O)[nH]c2=O)C[C@@H]1OC(=O)c1ccc(C(C)(C)C)cc1  MBC (microbial killing; broth dilution; TYPHI): 16 µg/mL (≈ 27.4 µM)
CC1=NN(CNc2c(O)c(S(=O)(=O)O)cc3ccccc23)C(=O)C1=NNn1c(-c2ccccc2)nc2ccccc2c1=O  MIC (microbial growth; broth dilution; PARATYPHI; 24 h): 83.7 µM
CO[C@H]1O[C@H](COC(c2ccccc2)(c2ccccc2)c2ccccc2)[C@@H](OC(=O)c2ccc(C(C)(C)C)cc2)[C@H](OC(=O)c2ccc(C(C)(C)C)cc2)[C@H]1OC(=O)c1ccc(C(C)(C)C)cc1  MBC (microbial killing; broth dilution; TYPHI): 16 µg/mL (≈ 17.4 µM)
CC1=NN(CNc2ccccc2)C(=O)C1=NNn1c(-c2ccccc2)nc2ccccc2c1=O  MIC (microbial growth; broth dilution; PARATYPHI; 24 h): 221 µM
COc1cc(Cc2cnc(N)nc2N)cc(OC)c1OC  MIC (microbial growth; CHOLERAESUIS; 20 h; pH 5.5): 0.5 µg/mL
O=C1NN=C(N=Cc2ccccc2O)C1=NNn1c(-c2ccccc2)nc2ccccc2c1=O  MIC (microbial growth; broth dilution; PARATYPHI; 24 h): 55.4 µM
CCn1cc(C(=O)O)c(=O)c2ccc(C)nc21  MIC (microbial growth; CHOLERAESUIS; 20 h; pH 7.2): 4 µg/mL
